bIAP activator: intestinal alkaline phosphatase (bovine) activation; actives 0.17% (n = 200,000); activation factor at 20 µM; purified bovine IAP, CDP-star luminescence, 30 min; active compounds read high; fold of DMSO-control signal, blank-subtracted;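 active = activation factor of 2 or more at 20 µM, a signal rise over negative controls twice the positive control's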
hIAP activ: increases human intestinal alkaline phosphatase activity. P09923. actives 0.16% (n = 330,000). purified human IAP, CDP-Star luminescence, 30 min; active compounds read high; 1 = vehicle-only enzyme, 0 = enzyme-free background. activation factor at 10 µM;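 active = activation factor of the enzyme at least 2-fold when tested at 20 µM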
Target sequence (P09923 whole entry, looked up): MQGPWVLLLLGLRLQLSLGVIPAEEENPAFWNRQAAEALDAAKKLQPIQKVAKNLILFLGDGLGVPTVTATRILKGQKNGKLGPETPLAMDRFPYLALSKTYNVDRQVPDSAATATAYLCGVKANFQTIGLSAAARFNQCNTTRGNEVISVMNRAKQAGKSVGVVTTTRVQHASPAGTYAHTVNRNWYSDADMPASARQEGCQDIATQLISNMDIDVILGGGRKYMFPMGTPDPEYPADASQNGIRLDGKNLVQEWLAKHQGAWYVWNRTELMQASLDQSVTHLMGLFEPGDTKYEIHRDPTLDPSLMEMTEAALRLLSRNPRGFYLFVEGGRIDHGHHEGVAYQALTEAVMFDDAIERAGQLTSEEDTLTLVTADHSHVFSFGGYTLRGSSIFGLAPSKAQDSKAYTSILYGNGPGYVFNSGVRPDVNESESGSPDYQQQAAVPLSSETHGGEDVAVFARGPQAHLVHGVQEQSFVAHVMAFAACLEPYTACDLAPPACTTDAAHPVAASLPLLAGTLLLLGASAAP
bIAP inh: blocks bovine intestinal alkaline phosphatase activity; 190,000 tested, under 10 active; AID 1019; inhibition, % at 20 µM; purified bovine IAP, CDP-star luminescence, 30 min;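 active = over 50% inhibition of intestinal alkaline phosphatase at 20 µM in the single-dose screen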
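System: purified bovine intestinal alkaline phosphatase (IAP) enzyme; Input: IAP diluted 1/65,000,000 in the well; Measured by: CDP-star luminescence signal; Compound dosing: 20 µM single dose; Incubation: 30 min reaction at room temperature.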
mIAP block: mouse IAP inhibition | purified mouse IAP, CDP-Star luminescence, 30 min | inhibition, % at 10 µM | actives 0.2% (n = 330,000) | AID 2806;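 active = inhibition of at least 40% at 10 µM in the primary screen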;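 also: plate controls were DMSO with enzyme for no effect and no enzyme wells for full effect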
mIAP act: mouse IAP activation; actives 0.24% (n = 330,000); activation factor at 10 µM; muIAP, CDP-Star luminescence, 30 min; active compounds read high; 1 = vehicle-only enzyme signal, 0 = enzyme-free wells;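 active = activation factor of at least 2 at 20 µM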
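System: mouse IAP enzyme. Reagent: CDP-Star chemiluminescent phosphatase substrate. Benchmarks: DMSO wells, no-enzyme wells. Times: 30 min enzyme-substrate-compound incubation at room temperature. Detection: luminescence from enzymatic CDP-Star hydrolysis. Doses: test compounds delivered from DMSO solution.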
hIAP block: blocks human intestinal alkaline phosphatase; actives 0.12% (n = 330,000); P09923; AID 2544; inhibition, % at 10 µM; purified IAP, CDP-Star luminescence, 30 min;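 active = inhibition reaching a set limit with compound at 10 µM in the primary screen, cut at about 35% in these data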;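 also: plate controls were DMSO wells with enzyme for no effect and no-enzyme buffer wells for full effect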
Starred values were filed as active, the others as inactive; i = inactive; . = no result shown. This is a sample that favours compounds with a hit; in the whole collection about 0.72% have one here.

SMILES	bIAP activator	hIAP activ	bIAP inh	mIAP block	mIAP act	hIAP block
CC(C(=O)N1CCc2ccccc21)N1CCN(Cc2ccc(Cl)cc2)CC1 (configuration not stated)	.	1.1	.	-2	1	-9
OCCN1CCN(CC(O)COc2ccc3ccccc3c2)CC1 (configuration not stated)	2.9*	0.9	-188	3	0.97	10
COC(=O)C1N[C@@H]([C@@H](NC(=O)COc2ccccc2)C(=O)NC2CC2)SC1(C)C (some centres not stated)	.	0.92	.	-2	1	8
O=C1/C(=C/c2cccc([N+](=O)[O-])c2)Oc2cc(O)ccc21	.	0.96	.	-2	1	4
Cc1cc(OCCCCCn2ccnc2)cc(C)c1Cl	68*	1.5	i	-11	1.1	-53
CC(=O)CSc1nc2ccccc2s1	1	1	3	0	1	0
Cc1ccc(NC(=O)CSc2nc3ccccc3c(=O)n2CCCN2CCCCC2)cc1C	2.4*	1.1	-141	-16	1.2	-13
Cc1noc(C)c1C(=O)Nc1ccc(S(=O)(=O)N2CCCCC2)cc1	.	1.3	.	1	0.99	-29
Cc1ccc(N(C)C(=O)C2CCCN2S(=O)(=O)c2ccc3c(c2)n(C)c(=O)c(=O)n3C)cc1 (configuration not stated)	.	0.96	.	-2	1	4
O=C(Cc1ccc(Cl)cc1)N1CCN(c2ccccc2)CC1	.	1	.	-6	1.1	-3
Cc1ccc(-n2ncc(C(=O)Nc3cc(Cl)cc(Cl)c3)c2C2CCNCC2)cc1C	6.1*	.	i	.	.	.
O=C(/C=C/c1ccco1)N(c1ccccn1)c1ccccn1	1	1.1	-1	45*	0.55	-5
Cc1cc(C)nc(/N=C(\N)Nc2ccc(-c3ccccc3)cc2)n1	3.7*	1.3	-267	-50	1.5	-34
Cc1ccsc1C(=O)Nc1ccc2c(c1)OCCO2	2.1*	0.94	-110	-4	1	6
COc1cccc(NC(=O)Nc2ccc3c(c2)N(C)C(=O)CS3)c1	1.1	1.2	-10	-170	2.7*	-18
S=C(Nc1ccc(Oc2ccccc2)cc1)NC1CCCCC1	0.9	0.96	6	-250	3.5*	4
N#CC(C#N)=C1C=C2C=C(N3CCCCC3)CCC2CC1 (configuration not stated)	1.5	.	-51	.	.	.
Cc1ccc(S(=O)(=O)N(C)C)cc1NC(=O)CCc1ccccc1	.	0.9	.	6	0.94	10
CC(NC(=O)C1CC1)C(c1cccs1)N1CCN(c2ccccc2)CC1 (configuration not stated)	0.9	0.93	9	-8	1.1	7
C[C@@H]1CN([C@@H](C)CO)C(=O)Cc2cc(NS(=O)(=O)c3ccccc3)ccc2O[C@H]1CN(C)S(C)(=O)=O	.	1.1	.	-2	1	-10
COc1ccc2[nH]c3c(NCCC4=CCCCC4)ncnc3c2c1	2.1*	.	-113	.	.	.
Cc1ccc(/C=C/C(=O)NC2=NCCS2)cc1	0.6	0.59	38	-2	1	41*
Cc1ccc(NC(=O)NCCSc2ccc(C)cc2)cc1	1	1.2	-5	-154	2.5*	-19
O=C(NC(=S)NNC(=O)c1ccccc1O)c1ccco1	0.9	.	10	.	.	.
Nc1ccc2nc(SCc3ccccc3F)sc2c1	.	1.1	.	5	0.95	-6
SMILES	bIAP activator	hIAP activ	bIAP inh	mIAP block	mIAP act	hIAP block
CSc1nc(-c2ccco2)nn1S(=O)(=O)c1ccccc1	0.9	0.91	9	1	0.99	9
Cc1ccc(C)c(C(C)NC(=S)NCc2ccc(F)cc2)c1 (configuration not stated)	.	0.92	.	-117	2.2*	8
CN(C)c1ccc(-c2nc3ccccc3n2C)cc1	0.9	0.86	7	4	0.96	14
O=C(CN1CCC(c2nc3ccccc3[nH]2)CC1)Nc1ccc2c(c1)OCO2	1.1	1	-13	-14	1.1	-4
O=C(NCCN1CCN(Cc2ccccc2)CC1)Nc1cc(Cl)cc(Cl)c1	.	1	.	-102	2*	-4
Cc1cc(C)c2c(n1)nn1c(NCCCn3ccnc3)cc(C)nc21	2.3*	.	-128	.	.	.
COc1ccc(C(=O)NNC2=Nc3cccc4cccc2c34)cc1	1.2	1.3	-19	25	0.75	-34
CSCCC(NC(=O)c1ccccc1Cl)C(=O)NNC(=O)c1ccncc1 (configuration not stated)	.	1.1	.	12	0.88	-8
CC(C)(C)OC(=O)CC[C@@H](C(=O)NCCCCCCCCCCC(=O)N1CCN(C(=O)OC(C)(C)C)CC1)n1cc(CCCCCNC(=O)OC(C)(C)C)nn1	.	0.99	.	-216	3.2*	0
COc1ccc(S(=O)(=O)NCc2ccc(C(=O)NCCCN3CCCC(C)C3)cc2)cc1 (configuration not stated)	.	1.4	.	-7	1.1	-42
Cc1cc(/C=C(\C#N)C(=O)OCC(=O)Nc2ccc(OC(F)F)cc2)c(C)n1CC(C)C	1.1	0.94	-5	4	0.96	6
C[C@@H]1CN([C@@H](C)CO)C(=O)Cc2cc(NC(=O)Nc3cccc4ccccc34)ccc2O[C@@H]1CN(C)Cc1ccc(C(F)(F)F)cc1	.	1	.	-114	2.1*	-1
Cc1cccc(C)c1Nc1ncnc(N)c1[N+](=O)[O-]	0.8	0.79	16	1	0.99	22
CC(C)=CCc1c(O)cc2c(c1O)C(=O)CC(c1ccccc1)O2 (configuration not stated)	.	0.86	.	7	0.93	14
COc1ccc(OC)c(NC(=O)c2cc(-c3cc(C)cc(C)c3O)n[nH]2)c1	.	1.6	.	-2	1	-58
CC(C)(C)c1ccc(NC(=O)COc2ccc(-n3ccnc3)cc2)cc1	2.6*	1.1	-165	-23	1.2	-7
C[C@@H]1CN([C@H](C)CO)C(=O)c2cc(NC(=O)C3CCCCC3)ccc2O[C@@H]1CN(C)Cc1ccc(C(F)(F)F)cc1	.	0.9	.	-7	1.1	10
COc1ccc(S(=O)(=O)N(C)C[C@H]2Oc3ccc(NC(=O)C4CCCCC4)cc3C(=O)N([C@H](C)CO)C[C@@H]2C)cc1	.	1	.	-37	1.4	0
O=C1/C(=C\c2ccc(O)cc2)SC(=S)N1c1cccnc1	0.7	0.75	26	19	0.81	25
N#Cc1c(N)sc(=S)c2c1CCCCC2	0.9	1	12	48*	0.52	-4
Cn1cnnc1SCC(=O)N1CCC(Cc2ccccc2)CC1	2.4*	1.1	-140	-20	1.2	-14
Cc1ccc(/C=c2\sc3nc(-c4ccccc4Br)nn3c2=O)o1	1	0.8	3	49*	0.51	20
CCCCC(=O)N/N=C(/C)C1=C(C)C(C)(C)OC1=O	1	0.95	4	-6	1.1	5
